# Results as given in paper PMC4306626 (Journal of chromatography. B, Analytical technologies in …, 2015).
# Values joined by “and” are separate entries in the source; they are usually repeats but may differ in a detail not shown here. Equal entries are not always repeated. Marks after values point to notes of the source that are not given here.
# What was measured:
# [1] = cited from earlier work
# mammary fat pad tumor = conditions: 25 mg/kg body weight (BW), nude mice; cited from earlier work
# [2] = tested on: Rac with the guanine nucleotide exchange factor Vav2; conditions: cited from earlier work
# murine melanoma cell = conditions: cited from earlier work
# Rac = conditions: read-out: IC50, Rac activity; metastatic cancer cells; cited from earlier work
# metastatic cancer cells [3] = conditions: cited from earlier work
# murine leukemic cell = conditions: cited from earlier work
# Akt and Jun kinase (JNK) = conditions: breast and prostate cancer cell lines; cited from earlier work
# endothelial cells = conditions: in vitro; cited from earlier work
# [4] = Physicochemical properties
# [5] = Pharmacokinetics in nude mice after single IP or PO dose; assay type: in vivo, athymic nude (Nu/Nu) mice; conditions: for clearance (Cl/F): range over doses; for AUC(0-t) / Cmax / MRT / Vd/F / MRT inf / Tmax / half-life / AUC(0-inf): female, athymic nude (Nu/Nu), mouse, plasma
# How it was run: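 Female athymic nude mice, 3–4 weeks old, received a single 0.1 mL dose at 10, 20 or 40 mg/kg, given IP or by oral gavage. Vehicle was cremophor:ethanol:PBS (12.5:12.5:75). Four to five mice per group were killed at 0.5, 1, 4, 8 and 12 h. Cardiac blood went into sodium citrate on ice. Plasma was protein-precipitated with internal standard and assayed by UPLC/MS/MS (5–1000 ng/mL). Pooled non-compartmental analysis used linear/log-linear trapezoids.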
# c-Myc and Cyclin D = conditions: breast and prostate cancer cell lines; cited from earlier work
# [6] = Stability of EHop-016 in mouse plasma; assay type: in vitro ADME; conditions: for Concentration Measured (Mean ± S.D.): n=6; for Accuracy (% RE): stable if within ± 15 %
# How it was run: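 Test compound was spiked into mouse plasma at 5 and 1000 ng/mL and held on the bench for 5 h, six replicates per level. It was then extracted by protein precipitation and quantified by UPLC/MS/MS against plasma calibration standards. Accuracy was %RE against nominal and precision was %RSD. The compound counted as stable when %RE was within ± 15 %.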
# metastatic cancer cells [7] = conditions: higher concentrations; cited from earlier work
# [8] = tested on: p21-activated kinase 1 (PAK1); conditions: cited from earlier work
# Rho GTPase Cdc42 = conditions: higher concentrations; cited from earlier work
# human T-lymphocyte = conditions: cited from earlier work
# human leukemic cell = conditions: cited from earlier work
# [9] = Benchtop (5 Hr), nominal 5 ng/mL
# [10] = Benchtop (5 Hr), nominal 1000 ng/mL
smiles,measurement,setting,value
CS(=O)(=O)CCNCc1ccc(-c2ccc3ncnc(Nc4ccc(OCc5cccc(F)c5)c(Cl)c4)c3c2)o1 [lapatinib],systemic bioavailability (F),[1]; 10 mg/kg oral input,43 – 50%
same,time-to-peak (Tmax),"[1]; PO, 10 mg/kg, male mice",0.5 h
"CCn1c2ccccc2c2cc(Nc3ccnc(NCCCN4CCOCC4)n3)ccc21 [EHop-016, (N4-(9-Ethyl-9H-carbazol-3-yl)-N2-(3-morpholin-4-yl-propyl)-pyrimidine-2,4-diamine)]","tumor growth, metastasis and angiogenesis",mammary fat pad tumor,"effective at reducing mammary fat pad tumor growth, metastasis, and angiogenesis"
same,interaction of Rac with Vav2,[2],disrupt
same,murine melanoma cell migration,murine melanoma cell,inhibits
same,IC50,Rac,1 µM
same,Rac-directed lamellipodia formation and directed cell migration,metastatic cancer cells [3],inhibit
same,murine leukemic cell growth,murine leukemic cell,inhibits
same,Akt and Jun kinase (JNK) activities,Akt and Jun kinase (JNK),decreased
same,Rac activity and capillary tube formation of endothelial cells,endothelial cells,inhibition
same,pKa,[4],5
same,lipid solubility,[4]; source not stated,highly lipid-soluble
same,Cl/F,"[5]; IP, 10 mg/kg",494.2 ± 79.4 mL/h
same,Lambda-z,"[5]; IP, 10 mg/kg",.12 ± 0.01 hr ^−1
same,AUC0-t/Dose,"[5]; IP, 10 mg/kg, n=5",32.80 ± 4.21^a
same,Cl/F,"[5]; IP, 20 mg/kg",464.7 ± 51.5 mL/h
same,Lambda-z,"[5]; IP, 20 mg/kg",.15 ± .01 hr ^−1
same,AUC0-t/Dose,"[5]; IP, 20 mg/kg, n=5",38.42 ± 3.53^a
same,Cl/F,"[5]; IP, 40 mg/kg",394.2 ± 46.6 mL/h
same,Lambda-z,"[5]; IP, 40 mg/kg",.18 ± .01 hr ^−1
same,AUC0-t/Dose,"[5]; IP, 40 mg/kg, n=5",46.75 ± 5.42^a
same,clearance (Cl/F),[5]; IP,394 to 494 mL/h and 394.2 to 494.2 mL/h
same,relative bioavailability after oral gavage,"[5]; PO vs IP, range over the tested doses",26% - 40%
same,plasma drug concentrations lower after PO than after IP,[5]; PO vs corresponding IP dosages,~ 10 times
same,Cl/F,"[5]; PO, 10 mg/kg",1315.3 mL/h and 1315.3 ± 281.7 mL/h
same,Lambda-z,"[5]; PO, 10 mg/kg",.20 ± .01 hr ^−1
same,AUC0-t/Dose,"[5]; PO, 10 mg/kg, n=4",13.37 ± 2.25
same,"Frel (relative bioavailability, PO to IP)","[5]; PO, 20 mg/kg",33.4 ± 4.9%
same,AUC0-t/Dose,"[5]; PO, 20 mg/kg, n=4",12.85 ± 3.11
same,Cl/F,"[5]; PO, 40 mg/kg",1251.4 mL/h and 1251.4 ± 388.1 mL/h
same,"Frel (relative bioavailability, PO to IP)","[5]; PO, 40 mg/kg",26.0 ± 3.1%
same,Lambda-z,"[5]; PO, 40 mg/kg",.12 ± .001 hr ^−1
same,AUC0-t/Dose,"[5]; PO, 40 mg/kg, n=4",12.17 ± 2.9
same,clearance (Cl/F),[5]; PO,1251 to 1315 mL/h
same,elimination half-life (t1/2),"[5]; PO, range over the tested doses",3.44 to 5.87 h
same,Vss,"[5]; after IP doses, approximately",65 to 72 L/kg BW
same,AUC(0-t),[5]; ip,328 to 1870 ng·h/mL
same,Cmax,[5]; ip,163 to 835 ng/mL
same,MRT,[5]; ip,4.21 to 6.75 h
same,Vd/F,[5]; ip,2.2 to 4.1 L
same,AUC(0-t),"[5]; ip, 10 mg/kg",328 ± 42.1 ng·h/mL
same,Cmax,"[5]; ip, 10 mg/kg",163 ± 17.7 ng/mL
same,MRT inf,"[5]; ip, 10 mg/kg",6.75 ± 0.27 h
same,Tmax,"[5]; ip, 10 mg/kg",0.5 h
same,Vd/F,"[5]; ip, 10 mg/kg",4.09 ± 0.297 L
same,half-life,"[5]; ip, 10 mg/kg, t1/2, IP",5.73 ± 0.43 h
same,AUC(0-t),"[5]; ip, 20 mg/kg",768 ± 70.6 ng·h/mL
same,Cmax,"[5]; ip, 20 mg/kg",455 ± 50.3 ng/mL
same,MRT inf,"[5]; ip, 20 mg/kg",4.73 ± 0.27 h
same,Tmax,"[5]; ip, 20 mg/kg",0.5 h
same,Vd/F,"[5]; ip, 20 mg/kg",3.12 ± 0.0927 L
same,half-life,"[5]; ip, 20 mg/kg, t1/2, IP",4.66 ± 0.35 h
same,AUC(0-inf),"[5]; ip, 40 mg/kg",328 to 1870 ng·h/mL
same,AUC(0-t),"[5]; ip, 40 mg/kg",1870 ± 217 ng·h/mL
same,Cmax,"[5]; ip, 40 mg/kg",834 ± 88.9 ng/mL
same,MRT inf,"[5]; ip, 40 mg/kg",4.21 ± 0.14 h
same,Tmax,"[5]; ip, 40 mg/kg",0.5 h
same,Vd/F,"[5]; ip, 40 mg/kg",2.16 ± 0.337 L
same,half-life,"[5]; ip, 40 mg/kg, t1/2, IP",3.79 ± 0.12 h
same,Tmax,"[5]; other: intraperitoneal and oral, 20 mg/kg",0.5 h
same,AUC(0-t),[5]; po,134 to 487 ng·h/mL
same,Cmax,[5]; po,26 to 90 ng/mL
same,MRT,[5]; po,6.59 to 8.76 h
same,Vd/F,[5]; po,6.5 to 10.6 L
same,AUC(0-t),"[5]; po, 10 mg/kg",134 ± 22.5 ng·h/mL
same,Cmax,"[5]; po, 10 mg/kg",26.1 ± 10.1 ng/mL
same,MRT inf,"[5]; po, 10 mg/kg",6.59 ± 0.37 h
same,Tmax,"[5]; po, 10 mg/kg",0.5 h
same,Vd/F,"[5]; po, 10 mg/kg",6.53 ± 1.78 L
same,half-life,"[5]; po, 10 mg/kg, t1/2, PO",3.44 ± 0.15 h
same,AUC(0-t),"[5]; po, 20 mg/kg",257 ± 62.3 ng·h/mL
same,Cmax,"[5]; po, 20 mg/kg",35.1 ± 11 ng/mL
same,Tmax,"[5]; po, 20 mg/kg",1 h
same,AUC(0-inf),"[5]; po, 40 mg/kg",133 to 487 ng·h/mL
same,AUC(0-t),"[5]; po, 40 mg/kg",487 ± 116 ng·h/mL
same,Cmax,"[5]; po, 40 mg/kg",89.7 ± 17.6 ng/mL
same,MRT inf,"[5]; po, 40 mg/kg",8.76 ± 0.43 h
same,Tmax,"[5]; po, 40 mg/kg",0.5 h
same,Vd/F,"[5]; po, 40 mg/kg",10.6 ± 3.39 L
same,half-life,"[5]; po, 40 mg/kg, t1/2, PO",5.87 ± 0.06 h
same,share of the drug in the bloodstream,[5]; suggested by Vss values,< 1%
same,expression of c-Myc and Cyclin D,c-Myc and Cyclin D,decreased
same,stability in mouse plasma,[6]; 12 freeze-thaw cycles lasting 12 hours and six freeze-thaw cycles lasting 24 hours,stable
same,Concentration Measured (Mean ± S.D.),[6]; [9],4.67 ± 0.36 ng/mL
same,Accuracy (% RE),[6]; [9],−6.6 % RE
same,Concentration Measured (Mean ± S.D.),[6]; [10],999.39 ± 17.23 ng/mL
same,Accuracy (% RE),[6]; [10],−0.1 % RE
same,Accuracy (% RE),"[6]; Freeze-Thaw 6 Cycles (24 Hr), nominal 5 ng/mL",14.3 % RE
same,Accuracy (% RE),"[6]; Freeze-Thaw 6 Cycles (24 Hr), nominal 1000 ng/mL",11.6 % RE
same,Concentration Measured (Mean ± S.D.),"[6]; Freeze-Thaw 6 Cycles (24 Hr), −80°C, nominal 5 ng/mL",5.71 ± 0.34 ng/mL
same,Concentration Measured (Mean ± S.D.),"[6]; Freeze-Thaw 6 Cycles (24 Hr), −80°C, nominal 1000 ng/mL",1116.32 ± 27.38 ng/mL
same,Accuracy (% RE),"[6]; Freeze-Thaw 12 Cycles (12 Hr), nominal 5 ng/mL",11.3 % RE
same,Accuracy (% RE),"[6]; Freeze-Thaw 12 Cycles (12 Hr), nominal 1000 ng/mL",12.8 % RE
same,Concentration Measured (Mean ± S.D.),"[6]; Freeze-Thaw 12 Cycles (12 Hr), −80°C, nominal 5 ng/mL",5.57 ± 0.05 ng/mL
same,Concentration Measured (Mean ± S.D.),"[6]; Freeze-Thaw 12 Cycles (12 Hr), −80°C, nominal 1000 ng/mL",1127.70 ± 14.36 ng/mL
same,Accuracy (% RE),"[6]; Long Term Stability 26 Days, nominal 5 ng/mL",4.9 % RE
same,Accuracy (% RE),"[6]; Long Term Stability 26 Days, nominal 1000 ng/mL",0.4 % RE
same,Concentration Measured (Mean ± S.D.),"[6]; Long Term Stability 26 Days, −20°C, nominal 5 ng/mL",5.24 ± 0.08 ng/mL
same,Concentration Measured (Mean ± S.D.),"[6]; Long Term Stability 26 Days, −20°C, nominal 1000 ng/mL",1004.39 ± 25.98 ng/mL
same,Accuracy (% RE),"[6]; Long Term Stability 111 Days, nominal 5 ng/mL",−1.3 % RE
same,Accuracy (% RE),"[6]; Long Term Stability 111 Days, nominal 1000 ng/mL",−4.3 % RE
same,Concentration Measured (Mean ± S.D.),"[6]; Long Term Stability 111 Days, −20°C, nominal 5 ng/mL",4.94 ± 0.29 ng/mL
same,Concentration Measured (Mean ± S.D.),"[6]; Long Term Stability 111 Days, −20°C, nominal 1000 ng/mL",956.77 ± 79.26 ng/mL
same,Concentration Measured (Mean ± S.D.),"[6]; Post Preparation (237 Hours), ambient temperature, nominal 10 ng/mL",10.79 ± 0.25 ng/mL
same,Concentration Measured (Mean ± S.D.),"[6]; Post Preparation (237 Hours), ambient temperature, nominal 30 ng/mL",32.20 ± 1.40 ng/mL
same,Concentration Measured (Mean ± S.D.),"[6]; Post Preparation (237 Hours), ambient temperature, nominal 75 ng/mL",83.79 ± 2.06 ng/mL
same,Concentration Measured (Mean ± S.D.),"[6]; Post Preparation (237 Hours), ambient temperature, nominal 750 ng/mL",838.83 ± 22.57 ng/mL
same,Accuracy (% RE),"[6]; Post Preparation (237 Hours), nominal 10 ng/mL",7.88 % RE
same,Accuracy (% RE),"[6]; Post Preparation (237 Hours), nominal 30 ng/mL",7.32 % RE
same,Accuracy (% RE),"[6]; Post Preparation (237 Hours), nominal 75 ng/mL",11.72 % RE
same,Accuracy (% RE),"[6]; Post Preparation (237 Hours), nominal 750 ng/mL",11.84 % RE
same,stability in mouse plasma,[6]; all of the conditions tested in the validation,very stable
same,stability in mouse plasma,"[6]; ambient temperature, five hours and 237 hours",stable
same,stability in mouse plasma,"[6]; long-term at –20°C, 26 days and 111 days",stable
same,concentration at which apoptosis is activated,metastatic cancer cells [7],> 10 µM
same,concentration at which cell viability is reduced,metastatic cancer cells [7],> 10 µM
same,activity of PAK1,[8],inhibit
same,concentration at which activity of the Rho GTPase Cdc42 is inhibited,Rho GTPase Cdc42,> 10 µM
same,human T-lymphocyte migration,human T-lymphocyte,inhibits
same,human leukemic cell growth,human leukemic cell,inhibits
